pIC50: −log10 of the molar value.
What was measured:
[1] = target: T1, Serotonin 3 (5-HT3) receptor (Rattus norvegicus, UniProt P35563+Q9JJ16); assay: In vitro inhibitory concentration against radioligand [3H]BRL-43694 binding to 5-hydroxytryptamine 3 receptor in rat cortical membrane; type: cell membranes
T1 sequence (P35563 whole entry): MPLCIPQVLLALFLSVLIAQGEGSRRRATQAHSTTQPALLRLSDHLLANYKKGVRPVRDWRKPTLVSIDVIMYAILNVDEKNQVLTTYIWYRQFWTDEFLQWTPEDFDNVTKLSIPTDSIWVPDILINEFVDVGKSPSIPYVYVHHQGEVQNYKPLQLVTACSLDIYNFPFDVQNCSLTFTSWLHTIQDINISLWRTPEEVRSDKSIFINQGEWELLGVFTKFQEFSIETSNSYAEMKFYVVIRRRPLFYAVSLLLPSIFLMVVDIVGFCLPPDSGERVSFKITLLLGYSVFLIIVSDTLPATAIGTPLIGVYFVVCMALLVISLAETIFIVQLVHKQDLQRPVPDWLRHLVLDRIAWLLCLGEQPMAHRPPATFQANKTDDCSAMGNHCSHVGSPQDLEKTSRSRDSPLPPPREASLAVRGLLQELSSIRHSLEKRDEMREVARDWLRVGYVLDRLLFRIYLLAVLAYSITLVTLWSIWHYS
T1 sequence (Q9JJ16 whole entry): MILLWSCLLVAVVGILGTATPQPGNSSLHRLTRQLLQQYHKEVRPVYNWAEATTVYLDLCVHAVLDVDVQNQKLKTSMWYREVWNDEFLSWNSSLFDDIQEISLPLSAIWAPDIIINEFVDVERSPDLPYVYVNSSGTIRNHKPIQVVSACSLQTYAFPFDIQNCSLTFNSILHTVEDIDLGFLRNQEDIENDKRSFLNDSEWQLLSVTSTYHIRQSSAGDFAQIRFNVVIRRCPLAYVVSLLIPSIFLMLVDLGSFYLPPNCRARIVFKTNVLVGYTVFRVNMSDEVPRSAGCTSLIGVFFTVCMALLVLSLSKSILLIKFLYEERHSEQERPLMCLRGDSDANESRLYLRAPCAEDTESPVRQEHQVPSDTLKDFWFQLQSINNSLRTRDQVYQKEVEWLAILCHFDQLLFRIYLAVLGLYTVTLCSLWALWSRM
Procedure, shortened: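 Rat cortex was homogenized in 50 mM Hepes-HCl pH 7.5, then incubated in 50 mM Hepes-HCl pH 7.4 with 10 μM pargyline. [3H]-BRL43694 1 nM final, 30 min at 25 °C; nonspecific binding with GR38032 10 μM. Filtration through GF/B, liquid scintillation counting, IC50 from dose-inhibition curves.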

[2] = target: T2, Adrenergic receptor alpha-1 (Rattus norvegicus, UniProt P15823+P23944+P43140); assay: In vitro inhibitory concentration against radioligand [3H]prazosin binding to alpha-1 adrenergic receptor in rat cortical membrane.; type: cell membranes
T2 sequence (P15823 whole entry): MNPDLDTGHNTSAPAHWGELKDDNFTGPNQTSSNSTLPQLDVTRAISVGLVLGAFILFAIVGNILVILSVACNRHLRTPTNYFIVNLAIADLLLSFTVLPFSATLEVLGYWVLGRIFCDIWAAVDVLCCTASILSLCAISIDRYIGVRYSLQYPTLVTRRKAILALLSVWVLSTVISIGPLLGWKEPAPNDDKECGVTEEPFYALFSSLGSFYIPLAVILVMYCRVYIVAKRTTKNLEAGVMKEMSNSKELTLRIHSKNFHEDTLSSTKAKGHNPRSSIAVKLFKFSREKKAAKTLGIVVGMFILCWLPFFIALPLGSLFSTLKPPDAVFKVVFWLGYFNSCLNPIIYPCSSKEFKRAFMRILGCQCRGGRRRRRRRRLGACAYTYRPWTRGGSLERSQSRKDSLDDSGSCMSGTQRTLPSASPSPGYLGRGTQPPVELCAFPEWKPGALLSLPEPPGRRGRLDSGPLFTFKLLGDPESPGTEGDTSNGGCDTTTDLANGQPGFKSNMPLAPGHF
T2 sequence (P23944 whole entry): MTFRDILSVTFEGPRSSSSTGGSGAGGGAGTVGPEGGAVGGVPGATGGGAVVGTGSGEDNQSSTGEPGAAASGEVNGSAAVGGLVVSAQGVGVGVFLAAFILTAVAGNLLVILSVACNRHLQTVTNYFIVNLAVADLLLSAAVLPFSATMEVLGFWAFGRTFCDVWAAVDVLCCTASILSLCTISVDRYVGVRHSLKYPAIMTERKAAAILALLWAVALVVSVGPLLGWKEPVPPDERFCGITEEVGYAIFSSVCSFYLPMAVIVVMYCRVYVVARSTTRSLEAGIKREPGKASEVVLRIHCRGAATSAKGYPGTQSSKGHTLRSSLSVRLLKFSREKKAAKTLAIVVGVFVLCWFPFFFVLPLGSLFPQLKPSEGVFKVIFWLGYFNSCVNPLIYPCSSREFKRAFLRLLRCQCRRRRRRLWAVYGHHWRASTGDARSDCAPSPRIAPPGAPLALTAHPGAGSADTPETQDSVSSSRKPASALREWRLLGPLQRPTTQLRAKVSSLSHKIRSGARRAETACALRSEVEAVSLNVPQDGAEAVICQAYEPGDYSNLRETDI
T2 sequence (P43140 whole entry): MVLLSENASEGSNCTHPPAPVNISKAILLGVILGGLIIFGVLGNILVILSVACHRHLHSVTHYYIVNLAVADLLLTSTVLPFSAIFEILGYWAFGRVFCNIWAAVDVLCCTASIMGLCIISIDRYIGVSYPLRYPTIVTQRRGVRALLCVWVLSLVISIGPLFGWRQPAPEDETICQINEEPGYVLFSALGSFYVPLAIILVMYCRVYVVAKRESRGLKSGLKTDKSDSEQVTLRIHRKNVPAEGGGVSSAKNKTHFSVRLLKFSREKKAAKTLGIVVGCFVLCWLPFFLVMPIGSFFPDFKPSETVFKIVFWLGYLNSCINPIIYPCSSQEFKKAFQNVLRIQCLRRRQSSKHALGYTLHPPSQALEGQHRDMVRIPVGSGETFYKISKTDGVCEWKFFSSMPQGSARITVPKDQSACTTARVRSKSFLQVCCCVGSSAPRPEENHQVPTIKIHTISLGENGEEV
Procedure, shortened: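 Male CRL:CD(SD)BR-COBS rats (~150 g) were decapitated. Cortex was homogenized in 50 mM Tris-HCl pH 7.4, spun at 50000g, given 10 min at 37 °C and washed. Incubation buffer had 0.1% ascorbic acid and 10 μM pargyline. GF/B filtration and scintillation counting; IC50 from dose-inhibition curves.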

[3] = target: D(1A) dopamine receptor (Rattus norvegicus, UniProt P18901); assay: In vitro inhibitory concentration against radioligand [3H]SCH-23390 binding to Dopamine receptor D1 in rat striatal membrane; type: cell membranes, Striatum
Procedure, shortened: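 Rat striatal membranes were incubated in 50 mM Tris-HCl pH 7.1 containing 10 μM pargyline, 120 mM NaCl, 5 mM KCl, 2 mM CaCl2, 1 mM MgCl2 and 0.1% ascorbic acid. [3H]SCH23390 0.4 nM final, 15 min at 37 °C; nonspecific binding with (-)-cis-flupentixol 10 μM. Filtered and counted; IC50 by curve analysis.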

Structure (SMILES) | pIC50 [1] | IC50 [2] [nM] | pIC50 [3]
COc1ccccc1N1CCN(CCCSc2nc3sc(C)c(C)c3c(=O)n2N)CC1 | 6.10 | 7.3 | 6.40
Cc1sc2nc(SCCCN3CCN(c4ncccn4)CC3)n(N)c(=O)c2c1C | 7.70 | 506 | 6.22
COc1ccccc1C1CCN(CCCSc2nc3sc(C)c(C)c3c(=O)n2N)CC1 | 6.22 | 36 | 6.10

Source: ChEMBL document CHEMBL1129944, “[[(Arylpiperazinyl)alkyl]thio]thieno[2,3-d]pyrimidinone derivatives as high-affinity, selective 5-HT1A receptor ligands” (J Med Chem, 1997)
